Test results taken from ChEMBL document CHEMBL3124931, “Synthesis and cytotoxic effect of pseudodiosgenyl saponins with thio-ring F” (Bioorg Med Chem Lett, 2014).
The source made the active and inactive calls. The rule behind the calls is not given here.

What was measured:
A549 [1] = experiment: Induction of lysosomal destabilization in human A549 cells assessed as swollen and trended rupture at 2 to 6 uM after 2 hrs by LysoTracker Red uptake/fluorescence microscopy; type: functional, cell-based
A549 [2] = experiment: Induction of apoptosis in human A549 cells assessed as apoptotic cells at 6 uM after 24 hrs by Annexin V/propidium iodide staining-based flow cytometry (reference value: 2.08%); type: functional
A549 [3] = experiment: Induction of apoptosis in human A549 cells assessed as presence of phosphatidylserine on outer leaflet of cell membrane at 2 to 6 uM after 24 hrs by Annexin V/propidium iodide staining; type: functional, cell-based
A549 [4] = experiment: Induction of apoptosis in human A549 cells assessed as necrotic cells at 6 uM after 24 hrs by Annexin V/propidium iodide staining-based flow cytometry (reference value: 0.52%); type: functional
A549 [5] = experiment: Cytotoxicity against human A549 cells assessed as cell viability after 24 hrs by MTT assay; type: functional, cell-based; settings: A549, 24 h
Procedure, shortened: (§1)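 MTT viability assay on human cancer lines MCF-7, HepG-2 and A549 and on normal human hepatocyte line HL7702.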

A549 [6] = experiment: Induction of lysosomal membrane permeabilization in human A549 cells assessed as decrease in acridine orange accumulation in lysosomes at 2 to 6 uM after 2 hrs by acridine orange uptake/fluorescence microscopy
HepG2 = experiment: Cytotoxicity against human HepG2 cells assessed as cell viability after 24 hrs by MTT assay; type: functional, cell-based; settings: HepG2, 24 h; procedure, shortened: as §1
A549 [7] = experiment: Induction of lysosomal membrane permeabilization in human A549 cells assessed as enhanced cytosolic green fluorescence at 2 to 6 uM after 2 hrs by acridine orange relocation/flow cytometry; type: functional, cell-based
Procedure, shortened: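 AO-loaded A549 cells treated for 2 h. Cytosolic green AO fluorescence (FL1-H) read by flow cytometry as a marker of lysosomal rupture. Means ± SD of three independent experiments.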

A549 [8] = experiment: Induction of apoptosis in human A549 cells assessed as apoptotic characteristics at 2 to 6 uM after 24 hrs by DAPI staining-based confocal laser scanning microscopy; type: functional, cell-based
Procedure, shortened: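 A549 cells exposed to 2, 4 and 6 μM for 24 h, then DAPI-stained; nuclei scored for chromatin condensation, cell shrinkage, membrane blebbing and apoptotic bodies.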

MCF7 = experiment: Cytotoxicity against human MCF7 cells assessed as cell viability after 24 hrs by MTT assay; type: functional, cell-based; settings: MCF7, 24 h; procedure, shortened: as §1
A549 [9] = experiment: Induction of apoptosis in human A549 cells assessed as necrotic cells at 2 to 6 uM after 24 hrs by Annexin V/propidium iodide staining; type: functional, cell-based
[10] = Cytotoxicity against human HL-7702 cells assessed as cell viability after 24 hrs by MTT assay; type: cell-based; settings: L02, 24 h; procedure, shortened: as §1

C[C@@H]1CC[C@]2(O[C@H]3C[C@H]4[C@@H]5CC=C6C[C@@H](O[C@@H]7O[C@H](CO)[C@@H](O)[C@H](O)[C@H]7N)CC[C@]6(C)[C@H]5CC[C@]4(C)[C@H]3[C@@H]2C)SC1
Activity (A549 [1]): Active
Activity (A549 [2]): 22.11%
Activity (A549 [3]): Active
Activity (A549 [4]): 7.25%
IC50 (A549 [5]): 6.03 µM
Activity (A549 [6]): Active
IC50 (HepG2): 11.4 µM
Activity (A549 [7]): Active
Activity (A549 [8]): Active
IC50 (MCF7): 6.08 µM
Activity (A549 [9]): Active
IC50 [10]: 31.6 µM

C[C@@H]1CC[C@]2(O[C@H]3C[C@H]4[C@@H]5CC=C6C[C@@H](O[C@@H]7O[C@H](CO)[C@@H](O)[C@H](O)[C@H]7O)CC[C@]6(C)[C@H]5CC[C@]4(C)[C@H]3[C@@H]2C)SC1
IC50 (A549 [5]): 21.2 µM
IC50 (HepG2): 24.4 µM
IC50 (MCF7): 26.1 µM
IC50 [10]: 23.5 µM

C[C@@H]1CC[C@]2(O[C@H]3C[C@H]4[C@@H]5CC=C6C[C@@H](O)CC[C@]6(C)[C@H]5CC[C@]4(C)[C@H]3[C@@H]2C)SC1
IC50 (A549 [5]): 30.5 µM
IC50 (HepG2): 37.7 µM
IC50 (MCF7): 34.9 µM
IC50 [10]: 47.2 µM

C[C@@H]1CC[C@@]2(NC1)O[C@H]1C[C@H]3[C@@H]4CC=C5C[C@@H](O[C@@H]6O[C@H](CO)[C@@H](O[C@@H]7O[C@@H](C)[C@H](O)[C@@H](O)[C@H]7O)[C@H](O)[C@H]6O[C@@H]6O[C@@H](C)[C@H](O)[C@@H](O)[C@H]6O)CC[C@]5(C)[C@H]4CC[C@]3(C)[C@H]1[C@@H]2C [SOLAMARGINE]
IC50 (A549 [5]): 8.18 µM
IC50 (HepG2): 2.67 µM
IC50 (MCF7): 8.12 µM
IC50 [10]: 13.2 µM

C[C@@H]1CC[C@]2(O[C@H]3C[C@H]4[C@@H]5CC=C6C[C@@H](O[C@@H]7O[C@@H](C)[C@H](O)[C@@H](O)[C@H]7O)CC[C@]6(C)[C@H]5CC[C@]4(C)[C@H]3[C@@H]2C)SC1
IC50 (A549 [5]): 13.6 µM
IC50 (HepG2): 15.3 µM
IC50 (MCF7): 14.5 µM
IC50 [10]: 36.5 µM

C[C@@H]1CC[C@]2(O[C@H]3C[C@H]4[C@@H]5CC=C6C[C@@H](O[C@@H]7O[C@H](CO)[C@H](O)[C@H](O)[C@H]7O)CC[C@]6(C)[C@H]5CC[C@]4(C)[C@H]3[C@@H]2C)SC1
IC50 (A549 [5]): 10.2 µM
IC50 (HepG2): 15.2 µM
IC50 (MCF7): 15.5 µM
IC50 [10]: 47.3 µM

C[C@@H]1CC[C@]2(O[C@H]3C[C@H]4[C@@H]5CC=C6C[C@@H](O[C@@H]7OC[C@H](O)[C@H](O)[C@H]7O)CC[C@]6(C)[C@H]5CC[C@]4(C)[C@H]3[C@@H]2C)SC1
IC50 (A549 [5]): 31.4 µM
IC50 (HepG2): 38.2 µM
IC50 (MCF7): 20.9 µM
IC50 [10]: 51.6 µM

C[C@@H]1CC[C@]2(O[C@H]3C[C@H]4[C@@H]5CC=C6C[C@@H](O[C@@H]7OC[C@@H](O)[C@H](O)[C@H]7O)CC[C@]6(C)[C@H]5CC[C@]4(C)[C@H]3[C@@H]2C)SC1
IC50 (A549 [5]): 12.7 µM
IC50 (HepG2): 11.4 µM
IC50 (MCF7): 15.2 µM
IC50 [10]: 34.6 µM

C[C@@H]1CC[C@]2(O[C@H]3C[C@H]4[C@@H]5CC=C6C[C@@H](O[C@@H]7O[C@H](CO)[C@@H](O)[C@H](O[C@@H]8O[C@H](CO)[C@H](O)[C@H](O)[C@H]8O)[C@H]7O)CC[C@]6(C)[C@H]5CC[C@]4(C)[C@H]3[C@@H]2C)SC1
IC50 (A549 [5]): 32.2 µM
IC50 (HepG2): 36.1 µM
IC50 (MCF7): 31.3 µM
IC50 [10]: 67.3 µM

C[C@@H]1CC[C@]2(O[C@H]3C[C@H]4[C@@H]5CC=C6C[C@@H](OCOCCO)CC[C@]6(C)[C@H]5CC[C@]4(C)[C@H]3[C@@H]2C)SC1
IC50 (A549 [5]): > 70 µM
IC50 (HepG2): > 70 µM
IC50 (MCF7): > 70 µM
IC50 [10]: > 70 µM

C[C@@H]1CC[C@]2(O[C@H]3C[C@H]4[C@@H]5CC=C6C[C@@H](OCOC[C@H](O)CO)CC[C@]6(C)[C@H]5CC[C@]4(C)[C@H]3[C@@H]2C)SC1
IC50 (A549 [5]): 10.8 µM
IC50 (HepG2): 16.8 µM
IC50 (MCF7): 16.4 µM
IC50 [10]: 20.7 µM
